Source: PubChem (The Scripps Research Institute Molecular Screening Center)
Sampled rows, rich in hits. Any-hit rate of the full collection: about 3.1%.
RBBP9 inh: human RBBP9 hydrolase inhibition | O75884 | recombinant RBBP9, FP-Rh probe fluorescence polarization | AID 1515 | actives 0.2% (n = 220,000) | inhibition, % at 7.94 µM;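 active = inhibition above the campaign mean of all tested compounds plus 3 SD, cut at about 14% in these data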
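System: RBBP9 protein / Buffer or medium: Tris/NaCl buffer pH 8.0 with 0.1% Pluronic / Probe or stimulus: Serine-hydrolase probe FP-Rh, 375 nM pre-mixing / Dosing: 7.94 µM single dose, 0.794% DMSO / Times: enzyme-compound preincubation 30 min, then probe labeling 45 min, 25 °C / Technique: fluorescence polarization (mP), excitation 525 nm, emission 598 nm / Replication: singlicate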
MBD2 inh: inhibitors of human MBD2 binding to methylated oligonucleotide; AID 686964; Q9UBB5; actives 0.31% (n = 370,000); inhibition, % at 4.4 µM; TR-FRET; in the data active = inhibition above about 13%
UHRF1 binding: UHRF1 methyl-DNA binding inhibition; UHRF1 binding to methylated oligo, TR-FRET; actives 0.75% (n = 370,000); inhibition, % at 4.4 µM; AID 687016; in the data active = inhibition above about 21%;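 also: UHRF1 SRA domain binding a hemimethylated CpG hairpin DNA probe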
ABHD5-PLIN5 inh: ABHD5-PLIN5 protein interaction inhibition; inhibition, % at 4 µM; actives 0.78% (n = 360,000); Split G. princeps luciferase complementation, luminescence, 4 h;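 active = inhibition above the mean inhibition across every tested compound plus 3 SD, cut at about 22% in these data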
Target sequence (Q00G26 whole entry, looked up): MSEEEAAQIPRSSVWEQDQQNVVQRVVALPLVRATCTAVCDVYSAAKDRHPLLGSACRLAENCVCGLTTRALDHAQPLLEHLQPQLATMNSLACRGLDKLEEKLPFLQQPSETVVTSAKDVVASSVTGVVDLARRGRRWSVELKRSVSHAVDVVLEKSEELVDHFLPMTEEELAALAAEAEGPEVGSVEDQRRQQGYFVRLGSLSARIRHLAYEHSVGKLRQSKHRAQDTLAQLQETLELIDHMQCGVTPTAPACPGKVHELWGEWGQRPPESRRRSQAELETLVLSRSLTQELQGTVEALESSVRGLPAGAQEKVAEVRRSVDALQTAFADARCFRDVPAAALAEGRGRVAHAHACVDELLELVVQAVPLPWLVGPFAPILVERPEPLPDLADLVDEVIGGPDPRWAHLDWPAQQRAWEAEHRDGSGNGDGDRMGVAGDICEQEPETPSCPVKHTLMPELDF
Target sequence (Q8WTS1 whole entry, looked up): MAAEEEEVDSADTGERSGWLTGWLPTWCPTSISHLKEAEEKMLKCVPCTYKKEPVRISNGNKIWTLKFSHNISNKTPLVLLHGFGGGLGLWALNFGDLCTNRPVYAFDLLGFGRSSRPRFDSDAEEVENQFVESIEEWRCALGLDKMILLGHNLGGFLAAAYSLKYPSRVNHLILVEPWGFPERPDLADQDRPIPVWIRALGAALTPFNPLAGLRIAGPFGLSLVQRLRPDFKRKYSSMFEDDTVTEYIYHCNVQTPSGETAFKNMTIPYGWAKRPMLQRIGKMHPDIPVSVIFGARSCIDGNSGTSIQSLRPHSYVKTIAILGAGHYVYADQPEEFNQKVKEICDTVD
LEDGF integ inh: blocks HIV-1 LEDGF/p75-dependent DNA integration; TR-FRET IN-LEDGF/p75 DNA integration, Eu/Cy5; inhibition, % at 3.7 µM; actives 0.64% (n = 370,000); AID 743269;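 active = inhibition above the screen-wide mean plus 3 SD, cut at about 13% in these data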;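 also: signal is the Cy5 over europium emission ratio at 671 and 618 nm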
PRMT1 inh: PRMT1 (human) inhibition, primary screen. AID 652257. recombinant PRMT1, activity-based probe fluorescence polarization. inhibition, % at 2.79 µM. actives 1.3% (n = 370,000). Q99873;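 active = inhibition above about 21% made by adding two undisclosed values, limit read from the data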
RBBP9 confirm: human RBBP9 inhibition, confirmation. shares compounds with RBBP9 inh. recombinant RBBP9, FP-Rh probe fluorescence polarization. inhibition, % at 7.94 µM. actives 36% (n = 410). AID 1537;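 active = inhibition above the hit cutoff derived for the primary screen, cut at about 15% in these data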
ABHD5 PLIN5 conf: confirmation of human ABHD5-PLIN5 interaction inhibitors | shares compounds with ABHD5-PLIN5 inh | biochemical ABHD5-PLIN5 interaction, luminescence | inhibition, % at 4 µM | actives 67% (n = 2,200) | AID 651612; in the data active = inhibition above about 23%
HNF4 split-luc: HNF4 split-luciferase signal hit, counter-screen; AID 651674; actives 77% (n = 2,200); shares compounds with ABHD5-PLIN5 inh; HNF4 dimerization, luminescence, biochemical; inhibition, % at 4 µM;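 active = mean inhibition across replicate wells exceeding the computed hit threshold, cut at about 13% in these data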;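 also: light from luciferase halves that rejoin when HNF4 fusion proteins dimerize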
Each line names hits and unclear results; the compound was inactive in the other large screens (follow-up assays come after a bar, where shown).

CCCCN(C(=O)c1cc2ccccc2o1)c1c(N)n(CC(C)C)c(=O)[nH]c1=O	RBBP9 inh 20 | RBBP9 confirm inactive
Cc1cccc2cc(CN(CCCN(C)C)C(=S)NCCc3ccccc3)c(=O)[nH]c12	RBBP9 inh 17 | RBBP9 confirm 27
O=C1c2ccccc2NC(c2cccc(O)c2)N1Cc1ccco1 (configuration not stated)	RBBP9 inh 15 | RBBP9 confirm 29
O=C(Nc1nc2ncccn2c1-c1ccc(F)c(F)c1)C1CC1	none (no result: RBBP9 inh, ABHD5-PLIN5 inh)
COc1ccccc1NC(=O)CSc1nccc(=O)[nH]1	none (no result: MBD2 inh, UHRF1 binding, LEDGF integ inh, PRMT1 inh)
COc1ccc(O)c(C=Nc2cc(NC(C)=O)c(Cl)cc2Cl)c1	RBBP9 inh 15 | RBBP9 confirm inactive
S=c1[nH]nc(-c2cc(-c3ccccc3)n[nH]2)n1/N=C/c1ccccc1	none
COc1ccc(C(=S)N2CCN(c3ccccc3C)CC2)cc1	none
COc1cccc(CNC(=S)OC2CCC23CCC(c2ccccc2)CC3)c1 (configuration not stated)	none (no result: RBBP9 inh, ABHD5-PLIN5 inh)
O=C(NNc1cccc(Cl)n1)Nc1ccc(Cl)cc1	none
CC(=O)N1CCc2cc(S(=O)(=O)NCCC(=O)NCc3ccc(Cl)cc3)ccc21	none (no result: RBBP9 inh, ABHD5-PLIN5 inh)
COC(=O)[C@]12C[C@H](CC(=O)N3CCC(c4ccccc4)CC3)C(=O)N(Cc3ccco3)C1=C[C@H](COCc1ccccc1)O[C@@H]2C	none (no result: RBBP9 inh, ABHD5-PLIN5 inh)
Cc1nn(-c2ccccc2)c2c1C(c1ccccc1)C(C#N)=C(N)O2 (configuration not stated)	RBBP9 inh 16 | RBBP9 confirm inactive
O=c1c(-c2ccco2)[n+]([O-])c2ccccc2n1OCc1ccccc1F	RBBP9 inh 15 | RBBP9 confirm inactive
Nc1ccccc1N1CCN(C(=O)c2ccccc2)CC1	RBBP9 inh 15 | RBBP9 confirm inactive
O=C1C2CC=CCC2C(=O)N1Cc1ccccc1 (configuration not stated)	RBBP9 inh 19 | RBBP9 confirm inactive
COC(=O)c1ccc2nc(-c3cccc(Cl)c3)c(Cc3cccc(F)c3)n2c1	none (no result: RBBP9 inh)
Cc1cc2c(cc1C)N(C(=O)CSc1nncn1C)C(C)(C)c1ssc(=S)c1-2	none
COc1ccc(S[C@]2(C(=O)N3CCN(c4ncccn4)CC3)CC(=O)N(c3ccc(C#N)cc3)[C@@H]2c2ccc(OC)cc2)cc1	none (no result: RBBP9 inh, ABHD5-PLIN5 inh)
O=C(Oc1cccc([N+](=O)[O-])c1)N1CCCCC1	RBBP9 inh 16 | RBBP9 confirm inactive
CC(C)(Sc1cc(C(C)(C)C)c(O)c(C(C)(C)C)c1)Sc1cc(C(C)(C)C)c(O)c(C(C)(C)C)c1	none
CN(CC(=O)O)S(=O)(=O)c1cccs1	none
Cc1ccn2c(Nc3ccc4c(c3)OCO4)c(-c3ccc(O)cc3)nc2c1	RBBP9 inh 17 | RBBP9 confirm 28
COC(=O)Cc1nnn2c1[C@@H](C)[C@@H](c1ccccc1Br)OC[C@H](C)C2	none (no result: RBBP9 inh, ABHD5-PLIN5 inh)
CCOc1ccc(-n2c(SCC(=O)NN=Cc3ccc(C(=O)O)cc3)nnc2-c2cccnc2)cc1	none (no result: RBBP9 inh, ABHD5-PLIN5 inh)
CCC(=O)NC1=C(Cl)C(=O)C(NC(=O)CC)=C(Cl)C1=O	RBBP9 inh 59, ABHD5-PLIN5 inh 45, PRMT1 inh 90 | RBBP9 confirm 65 | ABHD5 PLIN5 conf 101 | HNF4 split-luc 103
COc1ccc(C2C(C#N)=C(N)Oc3c2c(C)nn3-c2ccccc2)cc1Cn1nc(C)c([N+](=O)[O-])c1C (configuration not stated)	RBBP9 inh 18 | RBBP9 confirm inactive
CCOc1ccc(S(=O)(=O)N(C(=O)c2ccco2)c2cc3sc(=O)oc3c3ccccc23)cc1	RBBP9 inh 30, ABHD5-PLIN5 inh 35, PRMT1 inh 93 | RBBP9 confirm inactive | ABHD5 PLIN5 conf inactive | HNF4 split-luc 34
COC(=O)c1ccc2nc(-c3cccc(Br)c3)c(Cc3cccc(Cl)c3)n2c1	none (no result: RBBP9 inh, ABHD5-PLIN5 inh)
COc1ccc(-c2[nH]c(-c3ccccc3)nc2SCC(=O)Nc2nccs2)cc1	RBBP9 inh 26 | RBBP9 confirm inactive
CC(Cn1cnc2ccccc21)C(=O)O (configuration not stated)	RBBP9 inh 15 | RBBP9 confirm inactive
COC(=O)[C@]12C[C@H](CC(=O)NCC3CCCCC3)C(=O)N(CCc3ccc(OC)c(OC)c3)C1=C[C@H](C(C)C)O[C@@H]2C1CC1	none (no result: RBBP9 inh, ABHD5-PLIN5 inh)
Cc1cccc(CN[C@@H]2CC[C@@]34CCCN3C(=O)CCC[C@H]4C2)c1	none (no result: RBBP9 inh, ABHD5-PLIN5 inh)
C/C(=N\OC(=O)c1ccc(Cl)cc1)c1nccs1	RBBP9 inh 34 | RBBP9 confirm 80
Brc1cc2ccccc2[n+](Cc2ccccc2)c1	none (no result: RBBP9 inh)
CN(CC(=O)NCCc1ccccc1)S(=O)(=O)c1ccc(Br)cc1	RBBP9 inh 15 | RBBP9 confirm inactive
COc1ccc(-c2cc(C(=O)NN=C/C(C)=C/c3ccccc3)[nH]n2)cc1	none (no result: RBBP9 inh, ABHD5-PLIN5 inh)
Cc1cc[n+](CC(=O)Nc2cc(C(F)(F)F)ccc2Cl)cc1	RBBP9 inh 18 | RBBP9 confirm inactive
COc1ccc(S(=O)(=O)N(C(=O)c2ccco2)c2cc3sc(=O)oc3c3ccccc23)cc1	RBBP9 inh 29, ABHD5-PLIN5 inh 97, PRMT1 inh 94 | RBBP9 confirm inactive | ABHD5 PLIN5 conf inactive | HNF4 split-luc 110
O=C(c1sc2cc(F)ccc2c1Cl)N1CCN(c2cccc(Cl)c2)CC1	none
O=C(c1ccccc1)N1CCN(c2ccc([N+](=O)[O-])cc2-n2cccc2)CC1	RBBP9 inh 14 | RBBP9 confirm inactive
Cc1cc(C(=O)N/N=C/c2ccc(O)c(O)c2O)c(C)n1-c1ccccc1	RBBP9 inh 18 | RBBP9 confirm 73
Cc1ccc(S(=O)(=O)N(C(=O)c2ccco2)c2cc3sc(=O)oc3c3ccccc23)cc1	RBBP9 inh 40, ABHD5-PLIN5 inh 31, PRMT1 inh 84 | RBBP9 confirm inactive | ABHD5 PLIN5 conf inactive | HNF4 split-luc 109
Nc1[nH]c(C(=O)c2ccccc2)c(-c2ccc3ccccc3c2)c1C(=O)NCCc1ccc(Cl)cc1	none (no result: RBBP9 inh, ABHD5-PLIN5 inh)
COc1cc2[nH]c(=S)nc(Nc3ccc(NC(C)=O)cc3)c2cc1OC	RBBP9 inh 29 | RBBP9 confirm 52
C/C(=N/OC(=O)c1ccc(C)cc1)c1cccs1	RBBP9 inh 16 | RBBP9 confirm 18
CCCCCc1ccc(OCCCC[n+]2cccc(C)c2)c(CCCCC)c1	RBBP9 inh 15 | RBBP9 confirm inactive
Cc1cccc(C(=O)N[C@H]2CC[C@@]34CCCN3C(=O)CCC[C@H]4[C@H]2C)c1	none (no result: RBBP9 inh, ABHD5-PLIN5 inh)
O=C(/C=C/c1ccco1)Nc1nc(-c2ccccc2)cs1	none
CCCn1c(=NC(C)=O)c(C#N)cc2c(=O)n3cccc(C)c3nc21	none (no result: MBD2 inh, UHRF1 binding, ABHD5-PLIN5 inh, LEDGF integ inh, PRMT1 inh)
CC(C)(C)C(=O)OC12CCCN(C1)/C(=C/c1cccc(Cl)c1)C2 (configuration not stated)	none (no result: RBBP9 inh, ABHD5-PLIN5 inh)
N#Cc1ncc(C(F)(F)F)cc1Sc1ccc(N)cc1	RBBP9 inh 19 | RBBP9 confirm inactive
